Rows were chosen to be rich in hits. Some 1.4% of all compounds tested hit in one or more screens of this group.
CSN deneddyl inh: inhibitors of CSN-mediated cullin deneddylation, primary screen, biochemical, fluorescence polarization, uHTS; COP9 signalosome complex subunit 5 (Homo sapiens), Q92905; inhibition, % at 12.5 µM; Purified CSN, SCF-Nedd8-OG deneddylation; 360,000 tested, 0.38% active;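 active means pattern-corrected inhibition above about 35%, with an unprinted fluorescence ratio check between 0.5 and 1.5, limit read from the data, passing the limit was not always enough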
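assay system = purified human Csn5 enzyme expressed in HEK293T cells | amount = 0.24 nM enzyme | buffer or medium = Tris/NaCl/DTT buffer, pH 7.5 | reagent = 10 nM SCFSkp2-Nedd8OG | compound = one concentration, 12.5 µM, 0.25% DMSO | times = 90 min reaction at room temperature | signal = FP | read-out basis = % inhibition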
IDE cell inh: human IDE inhibitors in live cells, primary screen, fluorescence polarization, HEK cells, FAbetaB substrate | Insulin-degrading enzyme (Homo sapiens), P14735 | FAbetaB cleavage | inhibition, % at 5.59 µM | 320,000 tested, 0.41% active;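 active means percent inhibition above the average of all tested compounds plus 3 SD, set per screening campaign, cut at about 16% in these data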;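 further: IDE supplied by intact live HEK cells; FP after avidin binding of uncleaved biotin substrate so inhibition keeps polarization high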
IDE cell activ: human IDE activators in live cells, primary screen, fluorescence polarization, HEK cells, FAbeta-B substrate; Insulin-degrading enzyme (Homo sapiens), P14735; activation, % at 5.96 µM; 340,000 tested, 0.073% active; FAbeta-B cleavage; 0% vehicle, 100% cell-free pure enzyme wells;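 active means activation above the mean of all tested compounds plus 3 SD, set per screening campaign, cut at about 17% in these data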
HNF4A DNA FP: change in binding of human HNF4A to DNA, primary screen, biochemical, fluorescence polarization, FITC-DNA. 1 h. 360,000 tested, 0.3% active. activity change, % at 10 µM. AID 1224865, 2016; in the data active means activity change above about 30%, passing the limit was not always enough
Target sequence (P41235 whole entry, looked up): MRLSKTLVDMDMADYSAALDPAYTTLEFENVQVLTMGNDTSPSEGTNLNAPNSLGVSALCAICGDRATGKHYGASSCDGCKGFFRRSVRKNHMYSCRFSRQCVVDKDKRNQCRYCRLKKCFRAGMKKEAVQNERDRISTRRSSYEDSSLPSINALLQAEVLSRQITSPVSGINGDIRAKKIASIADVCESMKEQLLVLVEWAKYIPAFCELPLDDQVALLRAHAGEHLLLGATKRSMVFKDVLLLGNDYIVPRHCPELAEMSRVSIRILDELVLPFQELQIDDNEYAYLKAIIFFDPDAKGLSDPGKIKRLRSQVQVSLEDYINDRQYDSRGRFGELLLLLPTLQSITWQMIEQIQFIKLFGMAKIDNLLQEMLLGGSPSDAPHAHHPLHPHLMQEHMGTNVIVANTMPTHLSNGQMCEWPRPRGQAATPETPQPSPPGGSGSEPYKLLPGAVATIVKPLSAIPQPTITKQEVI
TPT1 inhibitor: Candida albicans TPT1 enzyme inhibitors, primary screen, biochemical, fluorescence polarization. inhibition, % at 5 µM. 300,000 tested, 0.81% active. recombinant caTPT1, FP RNA substrate dephosphorylation. tRNA 2'-phosphotransferase TPT1 (Candida albicans SC5314);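 active means inhibition above the mean of all tested compounds plus 3 SD, set per screening campaign, cut at about 24% in these data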
Of the large screens only hits and unclear results are named; the others gave an inactive call.

CC(=O)Oc1cc(C(=O)OCC(=O)NC23CC4CC(CC(C4)C2)C3)cc(OC(C)=O)c1OC(C)=O	CSN deneddyl inh 41.2 (no result: IDE cell inh, TPT1 inhibitor)
CCOC(=O)Nc1ccc2c(CN3CCC(C(=O)OC)CC3)cc(=O)oc2c1	none
CC(C)CNC(=O)C1(C)CCN1C(=O)c1ccc(C(C)(C)C)cc1 (stereo not drawn)	none (no result: IDE cell inh, IDE cell activ, TPT1 inhibitor)
CC(=O)C1=C(O)C2(C)c3c(O)c(C)c(O)c(C(C)=O)c3OC2CC1=O (stereo not drawn)	HNF4A DNA FP 51.3 (no result: IDE cell inh, IDE cell activ, TPT1 inhibitor)
CCN1C(=O)/C(=C/N(C)c2ccccc2)OC1=S	none
CCOC(=O)c1c(NC(=O)COC(=O)Cn2c(C)nc3ccccc32)sc2c1CCCC2	CSN deneddyl inh 43
Nn1c(SCC(=O)Nc2c(F)cc(F)cc2Br)nnc1C1CCCCC1	CSN deneddyl inh 107.6
Cc1cc(C(=O)O)ccc1-c1ccc(/C=C2\SC(=O)N(CC(=O)Nc3ccc4c(c3)OCO4)C2=O)o1	HNF4A DNA FP 36.4 (no result: IDE cell inh, TPT1 inhibitor)
CCN(C)C1CN(Cc2cn(Cc3cccc(C(F)(F)F)c3)nn2)S(=O)(=O)C1 (stereo not drawn)	none (no result: IDE cell inh, IDE cell activ, TPT1 inhibitor)
Nn1c(SCC(=O)Nc2ccc(F)cc2F)nnc1C1CCCCC1	none
CCOc1cccc2cc(-c3nnc(NCc4ccc5c(c4)OCO5)s3)c(=O)oc12	CSN deneddyl inh 46, HNF4A DNA FP 52
COc1ccc(-n2nnnc2C(c2ccccc2)N2CCN(C/C=C/c3ccccc3)CC2)cc1 (stereo not drawn)	none (no result: IDE cell inh, IDE cell activ, TPT1 inhibitor)
O=C(O)c1ccccc1NC(=O)C1CCN(S(=O)(=O)c2cccc3nsnc23)CC1	IDE cell activ 32.3
O=C1NC(=S)S/C1=C\c1cc(Cl)ccc1Cl	none (no result: IDE cell inh, TPT1 inhibitor)
CN1CCN(c2ccc(S(=O)(=O)N3CCOCC3)cc2NC(=O)COc2ccc(C#N)cc2)CC1	none (no result: IDE cell inh, TPT1 inhibitor)
COc1ccc(N/N=C(/C)c2cnnc(-c3ccccc3)n2)cc1	HNF4A DNA FP 46
CCc1nc2ccc(C(=O)NCCN3CCOCC3)cn2c1N(C)Cc1ccc(OC)cc1	none (no result: IDE cell inh, IDE cell activ, TPT1 inhibitor)
O=C(Nc1ccc2oc(-c3ccncc3)nc2c1)c1c(F)c(F)c(F)c(F)c1F	none
COc1cccc2cc(-c3nc(-c4cccs4)cs3)c(=O)oc12	HNF4A DNA FP 40
Cc1ccc(Cn2ccc(NC(=O)c3cc(-c4ccc5c(c4)OCO5)on3)n2)cc1	CSN deneddyl inh 112.2 (no result: IDE cell inh, TPT1 inhibitor)
NC(=O)c1c(NC(=O)CSc2nnc(-c3ccco3)n2-c2ccccc2)sc2c1CCC2	CSN deneddyl inh 36
Cc1cccc(CN2[C@H](COC(=O)Nc3ccccc3)C=CS2(=O)=O)c1	none (no result: IDE cell inh, IDE cell activ, TPT1 inhibitor)
O=C(COc1ccc(/C=N/NC(=O)c2cc3ccccc3o2)cc1Cl)Nc1ccccc1	CSN deneddyl inh 119.5, HNF4A DNA FP 45.3
COc1ccc(N/C(C)=C/C(=O)c2ccccc2)cc1	none
Cc1noc(C)c1COc1ccc(C(=O)OCC(=O)N2CC3(C)CC2CC(C)(C)C3)cc1 (stereo not drawn)	CSN deneddyl inh 36.9
CCCOC(=O)c1cc(-c2ccc(/C=C3/C(=O)N(C)C(=O)C(C#N)=C3C)o2)ccc1Cl	TPT1 inhibitor 24
Cc1ccc(S(=O)(=O)N2C[C@H]3[C@H]4C(=O)N(C5CCCCC5)C(=O)[C@H]4CC(=O)[C@H]3[C@@H]2c2ccccc2Cl)cc1	CSN deneddyl inh 36 (no result: IDE cell inh, IDE cell activ, TPT1 inhibitor)
CC(C)(C)CC(C)(C)c1ccc(O)c(Cc2ccc(Cl)cc2Cl)c1	none (no result: IDE cell inh, TPT1 inhibitor)
Cc1ccccc1Nc1nc(Cl)c(C=O)s1	TPT1 inhibitor 27
CCCCOCCCNC(=O)C[C@@H]1C[C@@]2(C(=O)OC)CCCCC=C2N(Cc2cccc3ccccc23)C1=O	none (no result: IDE cell inh, IDE cell activ, TPT1 inhibitor)
COc1ccc(Br)cc1CN1CCN(Cc2c[nH]c3ccccc23)CC1	HNF4A DNA FP 59
COc1ccc(NC(=O)C(C2CC2)n2c(=O)c(-c3ccccc3)nc3ccccc32)cc1 (stereo not drawn)	none (no result: IDE cell inh, IDE cell activ, TPT1 inhibitor)
Cc1ccc(S(=O)(=O)N(C)c2ccc(C(=O)Nc3ccccc3C(=O)N3CCOCC3)cc2)cc1	none
Cc1cc2oc3ccc(NCCCN4CCOCC4)cc3c(=O)c2cc1C	none
CCOC(=O)c1cc(-c2ccccc2)sc1NC(=O)C(C)(C)C	none
CC1=CC(=C2N=C(c3ccccc3)OC2=O)C=C(C)O1	CSN deneddyl inh 62

Source: PubChem (several laboratories)
